Test results published in ChEMBL document CHEMBL1142953, “Calcitonin gene-related peptide analogues with aza and indolizidinone amino acid residues reveal conformational requirements for antagonist activity at the human calcitonin gene-related peptide 1 receptor” (J Med Chem, 2007).
Activity calls are given as the source filed them. No cut-off for these calls is given here. Where a SMILES comes first, the peptide text is derived from it.

Assays:
[1] = biological target: Calcitonin gene-related peptide type 1 receptor (Homo sapiens) (UniProt Q16602); assay: Antagonist activity against human CGRP1 expressed in HEK293 cells assessed as inhibition of human alpha-CGRP-promoted cAMP production upto 100 uM; assay type: functional, cell-based
In short: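 HEK293 cells stably expressing CRLR, seeded at 5000 cells/well. Cells preincubated with peptide analogues for 15 min at 37 °C, then stimulated with 0.5 nM α-CGRP for 15 min at 37 °C. cAMP measured with a fluorescence-based kit. Peptides tested up to 100 µM. At least three independent experiments in triplicate, analysed by nonlinear curve fitting; mean ± SEM.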

[2] = biological target: Calcitonin gene-related peptide type 1 receptor (Homo sapiens) (UniProt Q16602); assay: Partial agonist activity at human CGRP1 expressed in HEK293 cells assessed by measuring cAMP production upto 1 uM; assay type: functional, cell-based
In short: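 HEK293 cells stably expressing CRLR were exposed to CGRP27-37 analogues up to 1 µM without α-CGRP. cAMP production was measured with a fluorescence-based kit as the read-out.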

Chain of Calcitonin gene-related peptide type 1 receptor (Homo sapiens) (Q16602 whole entry): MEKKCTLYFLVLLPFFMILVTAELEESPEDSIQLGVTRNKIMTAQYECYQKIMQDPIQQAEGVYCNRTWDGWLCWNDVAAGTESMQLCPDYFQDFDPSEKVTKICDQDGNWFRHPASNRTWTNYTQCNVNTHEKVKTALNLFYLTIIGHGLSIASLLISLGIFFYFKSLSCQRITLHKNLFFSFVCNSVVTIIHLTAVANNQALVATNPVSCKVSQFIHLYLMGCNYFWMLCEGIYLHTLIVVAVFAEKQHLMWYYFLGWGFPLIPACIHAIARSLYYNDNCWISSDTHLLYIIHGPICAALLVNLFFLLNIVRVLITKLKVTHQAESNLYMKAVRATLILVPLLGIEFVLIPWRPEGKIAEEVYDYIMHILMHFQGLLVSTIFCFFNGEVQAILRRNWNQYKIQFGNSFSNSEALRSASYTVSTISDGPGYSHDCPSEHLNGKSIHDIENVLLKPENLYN

| Activity [1] | Activity [2] | Structure (SMILES) |
| --- | --- | --- |
| inactive | inactive | CC(C)[C@H](NC(=O)[C@H](CC(=O)O)NC(=O)[C@@H](NC(=O)[C@@H]1CCCN1C(=O)[C@@H](NC(=O)[C@@H](N)Cc1ccccc1)C(C)C)[C@@H](C)O)C(=O)NCC(=O)N[C@H]1C[C@H]2CCC[C@@H](C(=O)N[C@@H](C)C(=O)N[C@@H](Cc3ccccc3)C(N)=O)N2C1=O |
| inactive |  | CC(C)[C@H](NC(=O)[C@H](CC(=O)O)NC(=O)[C@@H](NC(=O)[C@@H]1CCCN1)[C@@H](C)O)C(=O)NCC(=O)N1CCC[C@H]1C(=O)N[C@@H](Cc1ccccc1)C(=O)NN(C)C(=O)N[C@@H](Cc1ccccc1)C(N)=O (HELM PEPTIDE1{P.T.D.V.G.P.F.[CN(N[*:1])C(=O)[*:2]].F.[am]}$$$$V2.0) |
| inactive | inactive | CC(C)[C@H](NC(=O)[C@H](CC(=O)O)NC(=O)[C@@H](NC(=O)C1CCCN1C(=O)[C@@H](NC(=O)[C@@H](N)Cc1ccccc1)C(C)C)[C@@H](C)O)C(=O)NCC(=O)N[C@H]1C[C@H]2C[C@@H](c3ccccc3)C[C@@H](C(=O)N[C@@H](C)C(=O)N[C@@H](Cc3ccccc3)C(N)=O)N2C1=O (some centres undefined) |
| inactive | inactive | CC(C)[C@H](NC(=O)[C@H](CC(=O)O)NC(=O)[C@@H](NC(=O)[C@@H]1CCCN1C(=O)[C@@H](NC(=O)[C@@H](N)Cc1ccccc1)C(C)C)[C@@H](C)O)C(=O)NCC(=O)N1CCC[C@@H]1C(=O)N[C@@H](Cc1ccccc1)C(=O)N[C@H]1C[C@H]2C[C@@H](c3ccccc3)C[C@@H](C(N)=O)N2C1=O |
| inactive |  | CC(C)[C@H](NC(=O)[C@H](CC(=O)O)NC(=O)[C@@H](NC(=O)C1CCCN1)[C@@H](C)O)C(=O)NCC(=O)N[C@H]1C[C@H]2C[C@@H](c3ccccc3)C[C@@H](C(=O)N[C@@H](C)C(=O)N[C@@H](Cc3ccccc3)C(N)=O)N2C1=O (some centres undefined) |
| inactive |  | CC(C)[C@H](NC(=O)[C@H](CC(=O)O)NC(=O)[C@@H](NC(=O)[C@@H]1CCCN1)[C@@H](C)O)C(=O)NCC(=O)N1CCCC1C(=O)N[C@@H](Cc1ccccc1)C(=O)N[C@H]1C[C@H]2C[C@@H](c3ccccc3)C[C@@H](C(N)=O)N2C1=O (some centres undefined) (HELM PEPTIDE1{P.T.D.V.G.[O=C(C1CCCN1[*:1])[*:2]].F.[NC(=O)[C@@H]1C[C@H](c2ccccc2)C[C@@H]2C[C@H](N[*:1])C(=O)N21]}$$$$V2.0) |
| inactive |  | C[C@H](NC(=O)[C@H](Cc1ccccc1)NC(=O)[C@@H]1CCCN1C(=O)CNC(=O)[C@@H]1CC[C@@H]2CC[C@H](NC(=O)[C@@H](NC(=O)[C@@H]3CCCN3)[C@H](C)O)C(=O)N21)C(=O)N[C@@H](Cc1ccccc1)C(N)=O |
| inactive |  | CC(C)[C@H](NC(=O)[C@H](CC(=O)O)NC(=O)[C@@H](NC(=O)[C@@H]1CCCN1)[C@@H](C)O)C(=O)NCC(=O)N[C@H]1C[C@H]2CCC[C@@H](C(=O)N[C@@H](C)C(=O)N[C@@H](Cc3ccccc3)C(N)=O)N2C1=O |
| inactive |  | CC(C)[C@H](NC(=O)[C@H](CC(=O)O)NC(=O)[C@@H](NC(=O)[C@@H]1CCCN1)[C@@H](C)O)C(=O)NCC(=O)N1CCC[C@H]1C(=O)NN(Cc1ccccc1)C(=O)N[C@@H](C)C(=O)N[C@@H](Cc1ccccc1)C(N)=O (HELM PEPTIDE1{P.T.D.V.G.P.[O=C(N(Cc1ccccc1)N[*:1])[*:2]].A.F.[am]}$$$$V2.0) |
| inactive |  | CC(C)[C@H](NC(=O)[C@H](CC(=O)O)NC(=O)[C@@H](NC(=O)[C@@H]1CCCN1)[C@@H](C)O)C(=O)NNC(=O)N1CCC[C@H]1C(=O)N[C@@H](Cc1ccccc1)C(=O)N[C@@H](C)C(=O)N[C@@H](Cc1ccccc1)C(N)=O (HELM PEPTIDE1{P.T.D.V.[O=C(NN[*:1])[*:2]].P.F.A.F.[am]}$$$$V2.0) |
| inactive |  | CC(C)[C@H](NC(=O)N(CC(=O)O)NC(=O)[C@@H](NC(=O)[C@@H]1CCCN1)[C@@H](C)O)C(=O)NCC(=O)N1CCC[C@H]1C(=O)N[C@@H](Cc1ccccc1)C(=O)N[C@@H](C)C(=O)N[C@@H](Cc1ccccc1)C(N)=O (HELM PEPTIDE1{P.T.[O=C(O)CN(N[*:1])C(=O)[*:2]].V.G.P.F.A.F.[am]}$$$$V2.0) |
